# Bioassay records: PubChem BioAssay, several laboratories
# This is a sample that favours compounds with a hit; in the whole collection about 5.3% have one here.
# Beta cell apopt = beta cell apoptosis inhibition. INS-1E cytokine-induced death, ATP luminescence, 48 h; percent of positive-control rescue, neutral wells zero. protection from apoptosis, % (test concentration not listed). actives 0.8% (n = 300,000);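 active = Every replicate reaches about 75%, or at least half do and their mean reaches it too, limit read from the data; inconclusive = At least half of replicates reach the limit but their mean does not; inactive = Under half of replicates reach the limit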;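 also: 0% = cytokine-treated negative control wells and 100% = positive control rescue; higher means more ATP so stronger rescue from cytokine killing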
# CSC inhib = blocks cancer stem cells | cancer stem cell-like cells viability, luminescence | actives 1.1% (n = 300,000) | inhibition, % at 7.5 µM | AID 2717; in the data active = inhibition above about 75%; inconclusive = no clear call, values can overlap the other calls; tested in HMLE shEcad cells
# Calb FLC = affects C. albicans growth with fluconazole. growth inhibition, % (concentration not given with the values). actives 0.57% (n = 300,000). C. albicans CaCi-2 (fluconazole-resistant clinical isolate) + fluconazole, Alamar Blue growth, 48 h;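 active = growth inhibition above about 58% in most replicates, limit read from the data, passing the limit was not always enough; inconclusive = exactly half the replicates above a set limit; inactive = most replicates below a set limit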;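 also: all wells also contain fluconazole at 8 µg/ml as a sub-toxic cotreatment; 0% = median of DMSO wells and 100% = median of geldanamycin control wells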
# NALP3 yeast inh = inhibitors of NALP3 inflammasome in yeast | Yeast reconstituted NLRP3/ASC/caspase-1, beta-gal luminescence, 24 h | inhibition, % at 10 µM | actives 0.39% (n = 330,000);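 active = inhibition of 50% or more; inactive = inhibition below 50%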;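 also: plate controls were induced DMSO wells for no effect and uninduced yeast grown without galactose for full effect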
# Mdm2 MdmX PPI = inhibitors of human Mdm2/MdmX interaction. O15151+Q00987. SaOS-2 split-luciferase Mdm2/MdmX complementation, luminescence. inhibition, % at 8 µM. actives 3% (n = 330,000). AID 485346;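 active = inhibition of at least 50% at 8 µM in the primary screen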
# T cruzi inh = blocks replication of Trypanosoma cruzi; T. cruzi beta-gal in NIH3T3, luminescence, 90 h; inhibition, % (no concentration beside the values); actives 1.4% (n = 300,000);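 active = mean inhibition across valid replicates above about 55%, limit read from the data; inconclusive = mean below that limit but half or more replicates reach it; inactive = mean below it, under half of replicates reach it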;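 also: signal also drops with host cell toxicity which is not excluded here; 0% = plate median of DMSO wells and 100% = zero luminescence signal; higher percent means less beta-gal luminescence so fewer parasites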
#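 System: NIH/3T3 fibroblasts plus reporter T. cruzi. Medium: DMEM plus 2% FBS. Probe or stimulus: 5000 reporter trypomastigotes per well. Compound: single 50 nL compound addition per well in DMSO. Incubation: co-culture of at least 90 h after 3 h attachment. Detection: GalScreen β-gal luminescence, detergent lysis, 60 min. Evaluation: parasite load inhibition, %.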
# * = called active by the depositor; ? = inconclusive; · = no result shown.
SMILES,Beta cell apopt,CSC inhib,Calb FLC,NALP3 yeast inh,Mdm2 MdmX PPI,T cruzi inh
CC(=O)Oc1ccc(C#C/C=C2\c3ccccc3C(=O)N2c2ccccc2)cc1,4.9,133.8*,·,4.4,18.8,·
COc1cc(OC)cc(C(=O)NNC(=O)Cc2ccc(OC)c(S(=O)(=O)N3CCOCC3)c2)c1,4.6,15.8,109.5*,-8.0,8.9,-15.8
Cc1ccc(NNC(N)=S)cc1Cl,-9.7,-3.6,-25.6,8.3,-18.5,-5.8
COc1cc(C(=O)NCC(=O)NC(C)c2ccc(-n3ccnc3)cc2)cc(OC)c1OC (configuration not stated),1.8,5.8,-0.7,19.4,-7.8,-1.9
CCCCCCCSc1nc(N)cc(=O)[nH]1,-10.0,9.4,103.3*,4.5,9.4,-42.5
COCCNc1ncnc2c1[nH]c1ccccc12,-1.9,7.3,5.8,2.1,1.9,-7.4
OCCN(CCO)CC(O)COc1ccc(C23CC4CC(CC(C4)C2)C3)cc1 (configuration not stated),0.0,77.6*,-58.1,·,·,6.7
Cc1cccc(Nc2nc(NCc3ccco3)c3ccccc3n2)c1,91.4*,112.6*,3.6,·,·,52.1
NS(=O)(=O)c1cc(C(=O)OCCNC(=O)c2ccccc2)c(Cl)cc1Cl,-3.8,-9.5,0.6,3.0,6.0,-3.2
COc1ccc(-n2c(C)cc(C(=O)CSc3ccc(NC(C)=O)cc3)c2C)cc1,4.8,168.6*,-0.4,2.6,-62.6,11.2
C/C(CC(=O)Nc1ccc(Cl)c(C(F)(F)F)c1)=N\NC(=O)c1cc2ccccc2cc1O,4.3,75.7*,2.6,11.0,25.3,-22.4
CCOC(=O)COc1c(C(=O)OC)sc2ncccc12,-2.3,-8.2,-3.8,-9.6,-18.4,-13.7
CCCc1nc2ccccc2c(=O)n1/N=C/c1ccccc1O,96.8*,17.0,·,18.6,4.8,1.7
O=C(CNC(=O)c1ccc2c(c1)OCO2)N/N=C/c1cccc([N+](=O)[O-])c1,-8.1,0.0,·,-9.4,-15.6,8.2
Cc1cccc(N/N=C/c2ccccc2O)c1,-1.4,94.1*,-38.3,18.6,-67.6,7.9
CCOc1ccc(-n2c(-c3ccc(Cl)cc3)c[n+]3c2SCC3)cc1,72.9,-16.0,52.6,1.6,3.2,62.2*
CCOc1ccc(/C=C/[N+](=O)[O-])c2ccccc12,6.0,61.0,4.0,6.2,46.5,-1.3
CCC(=O)NC(c1ccc(OC)c(OC)c1)c1cc(Cl)c2cccnc2c1O (configuration not stated),·,·,2.8,·,·,62.4*
CC(C)c1noc2ncc(C(=O)c3cc(Cl)cc(Cl)c3O)cc12,7.6,23.1,98.7*,38.3,23.8,-6.3
O=C(CCc1ccc(Oc2cc([N+](=O)[O-])cc([N+](=O)[O-])c2)cc1)N1CCCCCC1,10.1,95.8*,-8.5,4.9,-6.1,67.6*
O=C(Nc1ccc(OC(F)F)c(Cl)c1)C(c1ccccc1)c1ccccc1,95.2*,39.5,-11.6,14.6,18.6,60.4*
CC(C)CC(=O)NC(NC(=S)Nc1sc2c(c1C#N)CCCC2)C(Cl)(Cl)Cl (configuration not stated),21.3,79.6*,?,15.1,48.1,7.9
Oc1ccc(Nc2ncnc3c2oc2ccccc23)cc1,7.4,5.0,4.3,10.3,23.2,-26.2
CN(C)CCN(C(=O)c1ccc(S(=O)(=O)N(C)c2ccccc2)cc1)c1nc2ccc(Cl)cc2s1,2.2,-6.2,-6.2,1.7,9.8,62.7*
COc1ccccc1NC(=O)C(C)OC(=O)Cc1n[nH]c(=O)c2ccccc12 (configuration not stated),0.2,-5.9,-6.7,8.9,3.7,2.6
O=C(c1ccco1)N1CCN(C(=O)C2CC(c3ccccc3F)=NO2)CC1 (configuration not stated),0.0,0.8,1.9,-3.2,-3.2,-5.3
CCOC(=O)N1CCN(C(=O)c2ccc(Cn3c(=S)[nH]c4cc5c(cc4c3=O)OCO5)cc2)CC1,-3.2,·,5.4,21.3,27.5,-0.1
Cc1csc(NC(=O)CSc2nsc(SCC(=O)Nc3nc(C)cs3)c2C#N)n1,0.2,10.2,-28.9,16.4,-84.1,12.1
Cc1cccc(NC(=O)CCC(=O)N/N=C/c2ccc(O)cc2O)c1,-0.3,79.3*,6.2,0.4,-13.9,-8.5
O=C1OCCN/C1=C\C(=O)c1ccccc1,7.3,-8.8,-2.3,0.2,3.3,-6.9
